Experimental data from ChEMBL document CHEMBL5634103 (Eur J Med Chem, 2023).

Columns and labels:
D(2) dopamine receptor [1] = biological target: T1, D(2) dopamine receptor (Homo sapiens, UniProt P14416); assay: Displacement of [125I]IABN from human D2L receptor expressed in HEK cells measured after 60 mins by gamma counting method; assay type: cell-based
Homo sapiens = species: Homo sapiens; assay: Selectivity ratio of Ki for displacement of [125I]IABN from human D2L receptor expressed in HEK cells to Ki for displacement of [125I]IABN from human D3R expressed in HEK cells; assay type: cell-based
Outline: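 20 µM (+)-butaclamol defines nonspecific binding. Inhibitor over 5 log units, two points per decade, triplicates. Gamma counting. Single-site IC50 converted to Ki (Cheng–Prusoff), ≥3 experiments. Ratio is D2 Ki/D3 Ki.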

D(3) dopamine receptor [2] = biological target: T2, D(3) dopamine receptor (Homo sapiens, UniProt P35462); assay: Displacement of [125I]IABN from human D3 receptor expressed in HEK cells measured after 60 mins by gamma counting method; assay type: cell-based
D(2) dopamine receptor [3] = biological target: T1, D(2) dopamine receptor; assay: Binding affinity to D2 receptor (unknown origin)
D(3) dopamine receptor [4] = biological target: T2, D(3) dopamine receptor; assay: Binding affinity to human D3 receptor expressed in CHO-K1 cells assessed as inhibition of dopamine-induced beta-arrestin recruitment preincubated for 30 mins followed by dopamine addition and measured after 90 mins by pathhunter assay

T1 sequence (P14416 whole entry): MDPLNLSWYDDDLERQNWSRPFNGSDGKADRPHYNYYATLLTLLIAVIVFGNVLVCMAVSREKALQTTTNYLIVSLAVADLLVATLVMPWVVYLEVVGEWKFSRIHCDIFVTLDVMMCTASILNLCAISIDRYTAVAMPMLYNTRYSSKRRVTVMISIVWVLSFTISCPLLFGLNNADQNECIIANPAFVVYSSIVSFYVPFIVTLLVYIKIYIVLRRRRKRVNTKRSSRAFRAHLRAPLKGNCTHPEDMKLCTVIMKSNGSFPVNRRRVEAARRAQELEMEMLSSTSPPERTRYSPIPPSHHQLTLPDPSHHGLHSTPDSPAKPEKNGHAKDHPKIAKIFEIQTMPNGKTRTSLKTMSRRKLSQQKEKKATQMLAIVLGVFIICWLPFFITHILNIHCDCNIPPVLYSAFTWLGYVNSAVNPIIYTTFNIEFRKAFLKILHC
T2 sequence (P35462 whole entry): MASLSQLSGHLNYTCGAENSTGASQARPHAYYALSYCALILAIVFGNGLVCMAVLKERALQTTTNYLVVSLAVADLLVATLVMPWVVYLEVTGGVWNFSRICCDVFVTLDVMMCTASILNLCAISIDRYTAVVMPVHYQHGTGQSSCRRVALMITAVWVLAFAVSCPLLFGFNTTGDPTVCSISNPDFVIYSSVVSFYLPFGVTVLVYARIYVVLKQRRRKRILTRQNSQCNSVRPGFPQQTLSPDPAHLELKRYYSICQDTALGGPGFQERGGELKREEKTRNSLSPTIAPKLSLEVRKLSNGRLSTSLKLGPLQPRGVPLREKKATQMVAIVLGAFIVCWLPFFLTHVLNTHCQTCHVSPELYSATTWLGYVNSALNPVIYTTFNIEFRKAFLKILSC

Row | Structure (SMILES) | Ki (D(2) dopamine receptor [1]) [nM] | Ratio Ki (Homo sapiens) | Ki (D(3) dopamine receptor [2]) [nM] | Ki (D(2) dopamine receptor [3]) [nM] | IC50 (D(3) dopamine receptor [4]) [nM]
1 | C=CCN1C[C@@H](OC(=O)Nc2ccc(-c3ccsc3)cc2)C[C@@H]1CNC(=O)c1cc(CCCF)cc(OC)c1OC | 189 | 6.7 |  |  | 
2 | C=CCN1C[C@H](OC(=O)NCCc2ccccc2)C[C@H]1CNC(=O)c1cc(CCCF)cc(OC)c1OC | 30 | 2.3 | 12.8 |  | 
3 | C=CCN1CC[C@H](OCc2ccccc2)[C@H]1CNC(=O)c1cc(CCCF)cc(OC)c1OC | 7.3 | 2.5 | 2.9 |  | 
4 | C=CCN1C[C@H](OC(=O)Nc2cc(C)ccc2OC)C[C@H]1CNC(=O)c1cc(CCCF)cc(OC)c1OC | 18.7 | 1.5 | 12.5 |  | 
5 | C=CCN1CCC[C@H]1CNC(=O)c1cc(CCCF)cc(OC)c1OC [FALLYPRIDE] |  |  |  | 0.02 | 
6 | C=CCN1C[C@H](OCc2ccc(C(F)(F)F)cc2)C[C@H]1CNC(=O)c1cc(CCCF)cc(OC)c1OC | 32.1 | 1.4 | 23.7 |  | 
7 | CCN1C[C@H](OC(=O)Nc2ccc(-c3ccsc3)cc2)C[C@H]1CNC(=O)c1cc(CCCF)cc(OC)c1OC | 16.2 | 3.8 | 4.3 |  | 62.7
8 | C=CCN1C[C@H](OCCO)C[C@H]1CNC(=O)c1cc(CCCF)cc(OC)c1OC | 8.4 | 3.5 | 2.4 |  | 
9 | C=CCN1C[C@H](OC(=O)Nc2cccnc2)C[C@H]1CNC(=O)c1cc(CCCF)cc(OC)c1OC | 8.3 | 2.2 | 3.7 |  | 
10 | C=CCN1C[C@H](OC(=O)Nc2ccccc2C)C[C@H]1CNC(=O)c1cc(CCCF)cc(OC)c1OC | 12.6 | 1.5 | 8.4 |  | 
11 | C=CCN1C[C@H](OCc2ccc(F)cc2)C[C@H]1CNC(=O)c1cc(CCCF)cc(OC)c1OC | 9.5 | 2 | 4.7 |  | 
12 | C=CCN1C[C@H](OC(=O)Nc2ccccn2)C[C@H]1CNC(=O)c1cc(CCCF)cc(OC)c1OC | 10.1 | 2.4 | 4.1 |  | 
13 | C=CCN1C[C@H](OC(=O)NCc2ccccc2)C[C@H]1CNC(=O)c1cc(CCCF)cc(OC)c1OC | 10.1 | 1.6 | 6.2 |  | 
14 | C=CCN1C[C@H](OC(=O)Nc2cccc(N(C)C)c2)C[C@H]1CNC(=O)c1cc(CCCF)cc(OC)c1OC | 14 | 1.3 | 10.6 |  | 
15 | C=CCN1C[C@H](OCc2cccnc2)C[C@H]1CNC(=O)c1cc(CCCF)cc(OC)c1OC | 2.5 | 1.5 | 1.7 |  | 
16 | C=CCN1C[C@H](OCCCCN)C[C@H]1CNC(=O)c1cc(CCCF)cc(OC)c1OC | 2.2 | 1.4 | 1.5 |  | 
17 | C=CCO[C@@H]1C[C@@H](CNC(=O)c2cc(CCCF)cc(OC)c2OC)N(CC=C)C1 | 7.4 | 2.8 | 2.6 |  | 

Row | Structure (SMILES) | Ki (D(2) dopamine receptor [1]) [nM] | Ratio Ki (Homo sapiens) | Ki (D(3) dopamine receptor [2]) [nM] | Ki (D(2) dopamine receptor [3]) [nM] | IC50 (D(3) dopamine receptor [4]) [nM]
18 | C=CCN1CC[C@H](OCCCN)[C@H]1CNC(=O)c1cc(CCCF)cc(OC)c1OC | 21.4 | 3.5 | 6.2 |  | 
19 | C=CCN1C[C@H](OCCCO)C[C@H]1CNC(=O)c1cc(CCCF)cc(OC)c1OC | 14.2 | 1.9 | 7.3 |  | 
20 | C=CCN1C[C@H](OCCCN)C[C@H]1CNC(=O)c1cc(CCCF)cc(OC)c1OC | 18.6 | 2.2 | 8.4 |  | 1.3
21 | C=CCN1C[C@H](OC(=O)Nc2ccc(-c3ccccn3)cc2)C[C@H]1CNC(=O)c1cc(CCCF)cc(OC)c1OC | 22.4 | 1.4 | 15.8 |  | 79.2
22 | C=CCN1C[C@@H](OC(=O)Nc2ccc(-c3ccsc3)cc2)C[C@H]1CNC(=O)c1cc(CCCF)cc(OC)c1OC | 9690 | 16.5 |  |  | 
23 | CCN1C[C@H](OCCCN)C[C@H]1CNC(=O)c1cc(CCCF)cc(OC)c1OC | 2.9 | 2.1 | 1.4 |  | 3.3
24 | C=CCN1C[C@H](OCCN)C[C@H]1CNC(=O)c1cc(CCCF)cc(OC)c1OC | 107 | 11.3 | 9.5 |  | 11
25 | C=CCN1C[C@H](OC(=O)Nc2ccc(-c3ccsc3)cc2)C[C@@H]1CNC(=O)c1cc(CCCF)cc(OC)c1OC | > 41000 | > 6 | 6790 |  | 
26 | C=CCN1C[C@H](OC(=O)Nc2ccsc2)C[C@H]1CNC(=O)c1cc(CCCF)cc(OC)c1OC | 7.7 | 1.3 | 6.1 |  | 
27 | C=CCN1C[C@H](OCc2ccncc2)C[C@H]1CNC(=O)c1cc(CCCF)cc(OC)c1OC | 7 | 1.7 | 4 |  | 
28 | C=CCN1C[C@H](OCc2ccccc2)C[C@H]1CNC(=O)c1cc(CCCF)cc(OC)c1OC |  |  | 9.5 |  | 
29 | C=CCN1C[C@H](OC(=O)Nc2ccc(-c3ccsc3)cc2)C[C@H]1CNC(=O)c1cc(CCCF)cc(OC)c1OC | 28.8 | 3.7 | 7.7 |  | 169
30 | C=CCN1C[C@H](OCCCNC(=O)c2ccc(-c3ccsc3)cc2)C[C@H]1CNC(=O)c1cc(CCCF)cc(OC)c1OC | 13.4 | 3.2 | 4.2 |  | 8.1
31 | C=CCN1C[C@H](OC(=O)Nc2ccoc2)C[C@H]1CNC(=O)c1cc(CCCF)cc(OC)c1OC | 8.3 | 0.6 | 15 |  | 
32 | C=CCN1C[C@H](OC(=O)Nc2ccccc2)C[C@H]1CNC(=O)c1cc(CCCF)cc(OC)c1OC | 29.2 | 2 | 14.6 |  | 
33 | C=CCN1C[C@H](OCCCN)C[C@@H]1CNC(=O)c1cc(CCCF)cc(OC)c1OC | 2350 | 1.2 | 1950 |  | 
